Calls of active or inactive are those of the source. The calls are words filed in the database; no cut-off is given here.
Assays:
Mus musculus [1] = assay: Neurotoxicity in CF1 albino mouse assessed as unable to grasp rotarod, death, diarrhea, loss of righting reflux and clonic seizure at 100 mg/kg, ip after 0.5 hrs by rotarod test; format: toxicity, organism-based; conditions: in vivo
Summary of the method: (§1)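 Male albino CF-1 mice dosed ip with compound suspended in 0.5% methylcellulose, then placed on a 1-inch knurled plastic rod turning at 6 rpm. A fall three times within 1 min counted as neurotoxicity. Observations were made at 0.5 h and 4 h after dosing. Result given as animals showing toxicity per animals tested, with the kind of toxicity recorded.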

Mus musculus [2] = assay: Neurotoxicity in CF1 albino mouse at 10 mg/kg, ip after 0.5 hrs by rotarod test; format: toxicity, organism-based; conditions: in vivo
Summary of the method: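 Rotarod neurotoxicity in male CF-1 mice dosed ip as 0.5% methylcellulose suspension: mouse placed on 1 inch knurled rod rotating at 6 rpm; toxicity when the animal falls off three times within 1 min, with other signs noted. Scored as toxic/tested at 0.5 h and 4 h.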

Mus musculus [3] = assay: Anticonvulsant activity in CF1 albino mouse assessed as protection against maximal electroshock-induced seizure at 10 mg/kg, ip after 0.5 hrs; format: functional, organism-based
Summary of the method: (§2)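 Male CF-1 mice dosed ip as suspension in 0.5% methylcellulose. Corneal electrodes deliver 60 Hz alternating current, 50 mA for […], after a drop of 0.5% tetracaine HCl in 0.9% NaCl per eye. Protection means abolition of hindlimb tonic extension; scored as protected/tested, or ED50 with 95% confidence interval.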

Mus musculus [4] = assay: Neurotoxicity in ip dosed CF1 albino mouse after 0.5 hrs by rotarod test; format: toxicity, organism-based; conditions: in vivo
Summary of the method: (§3)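 Rotarod neurotoxicity in male albino CF-1 mice dosed ip with compound suspended in 0.5% methylcellulose. Animal placed on a 1 inch diameter knurled plastic rod rotating at 6 rpm. Neurotoxicity scored when the animal falls off three times within 1 min. Readout is number of animals toxic/number tested at the stated time after dosing. TD50 with 95% confidence interval from the quantitative study.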

Mus musculus [5] = assay: Neurotoxicity in CF1 albino mouse at 60 mg/kg, ip after 1 to 4 hrs by rotarod test; format: toxicity, organism-based; conditions: in vivo; summary of the method: as §3
Mus musculus [6] = assay: Anticonvulsant activity in CF1 albino mouse assessed as protection against maximal electroshock-induced seizure at 30 mg/kg, ip after 0.5 hrs; format: functional, organism-based; summary of the method: as §2
Rattus norvegicus = assay: Anticonvulsant activity in Sprague-Dawley rat assessed as protection against maximal electroshock-induced seizure at 30 mg/kg, ip after 2 hrs; format: functional, organism-based
Mus musculus [7] = assay: Neurotoxicity in CF1 albino mouse at 30 mg/kg, ip after 4 hrs by rotarod test; format: toxicity, organism-based; conditions: in vivo; summary of the method: as §3
Mus musculus [8] = assay: Anticonvulsant activity in CF1 albino mouse assessed as protection against 6 Hz-psychomotor-induced seizure at 30 mg/kg, ip after 0.25 to 4 hrs; format: functional, organism-based
Summary of the method: (§4)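 Male CF-1 mice, ip suspension in 0.5% methylcellulose. Corneal stimulation 0.2 ms monopolar rectangular pulses at 6 Hz, 32 mA for 3 s via constant-current device; mice without minimal clonic phase seizure counted protected. Groups of four; read at 0.25, 0.5, 1, 2, 4 h; result as protected/tested.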

Mus musculus [9] = assay: Neurotoxicity in CF1 albino mouse assessed as unable to grasp rotarod and death at 300 mg/kg, ip after 0.5 hrs by rotarod test; format: toxicity, organism-based; conditions: in vivo; summary of the method: as §1
Mus musculus [10] = assay: Anticonvulsant activity in CF1 albino mouse assessed as protection against 6 Hz-psychomotor-induced seizure at 60 mg/kg, ip after 4 hrs; format: functional, organism-based; summary of the method: as §4

Compound: CC1CCCN(CCCCCCCOc2ccc(Cl)cc2)C1.O=C(O)C(=O)O (stereo unspecified)
- Activity (Mus musculus [1]): Toxic
- Activity (Mus musculus [2]): Non-toxic
- Activity (Mus musculus [3]): inactive
- ED50 (Mus musculus [4]): 5.35 mg/kg
- Activity (Mus musculus [5]): Non-toxic
- Activity (Mus musculus [6]): Active
- Activity (Rattus norvegicus): Active
- Activity (Mus musculus [7]): Non-toxic
- Activity (Mus musculus [8]): inactive
- Activity (Mus musculus [9]): Toxic
- Activity (Mus musculus [10]): inactive
